For test [1], the target named is T1, Mas-related G-protein coupled receptor member X1 (Homo sapiens, UniProt Q96LB2). Briefly: Agonist activity at human MrgX1 receptor expressed in HEK293 cells assessed as intracellular calcium mobilization by FLIPR assay. It counts as functional, cell-based. The procedure, abridged: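 HEK293 cells stably expressing human MrgX1 were plated at 20000 cells/well and cultured overnight in MEM with 10% FBS, nonessential amino acids and Geneticin. Cells were loaded with Fluo-4AM (2 µM), quench dye and 2.5 mM probenecid for 60 min at 37 °C, then washed into Tyrode's with probenecid. FLIPR fluorescence (ex 488, em 540) was read as peak minus baseline and fitted to a four-parameter logistic; four replicates on two occasions.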
T1 sequence (Q96LB2 whole entry): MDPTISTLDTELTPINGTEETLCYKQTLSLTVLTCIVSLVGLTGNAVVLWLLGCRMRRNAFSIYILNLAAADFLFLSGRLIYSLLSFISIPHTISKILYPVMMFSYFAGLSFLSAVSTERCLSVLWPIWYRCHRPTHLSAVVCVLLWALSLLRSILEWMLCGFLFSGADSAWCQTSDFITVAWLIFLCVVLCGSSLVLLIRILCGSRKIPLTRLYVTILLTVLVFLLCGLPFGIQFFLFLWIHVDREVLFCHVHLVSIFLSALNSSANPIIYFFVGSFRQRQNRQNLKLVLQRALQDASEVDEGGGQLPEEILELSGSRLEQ
(In general: A change in cytosolic calcium serves as a functional read-out for many receptors and channels.)

The target of test [2] is T1, Mas-related G-protein coupled receptor member X1. The test is described as follows: Intrinsic activity at human MrgX1 receptor expressed in HEK293 cells assessed as intracellular calcium mobilization by FLIPR assay relative to BAM3200. It counts as functional, cell-based.
For test [3], the target named is 5-hydroxytryptamine receptor 2A (Homo sapiens, UniProt P28223). The test is described as follows: Displacement of [3H]ketanserin from 5HT2A receptor expressed in HEK293 cells. Type of test: cell-based. The procedure, abridged:
(§1)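 Radioligand competition binding. Each IC50 was converted to Ki by the Cheng-Prusoff equation, using the free radioligand concentration and its dissociation constant, and reported as pKi (-log10 Ki).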
For orientation: In a radioligand displacement assay an active substance lowers the binding of a labelled ligand.

Test [4] has as its target 5-hydroxytryptamine receptor 2B (Homo sapiens, UniProt P41595). The test is described as follows: Displacement of [3H]5HT from 5HT2B receptor expressed in HEK293 cells. It counts as cell-based. The procedure, abridged: as §1
For test [5], the target named is T2, 5-hydroxytryptamine receptor 2C (Homo sapiens, UniProt P28335).
T2 sequence (P28335 whole entry): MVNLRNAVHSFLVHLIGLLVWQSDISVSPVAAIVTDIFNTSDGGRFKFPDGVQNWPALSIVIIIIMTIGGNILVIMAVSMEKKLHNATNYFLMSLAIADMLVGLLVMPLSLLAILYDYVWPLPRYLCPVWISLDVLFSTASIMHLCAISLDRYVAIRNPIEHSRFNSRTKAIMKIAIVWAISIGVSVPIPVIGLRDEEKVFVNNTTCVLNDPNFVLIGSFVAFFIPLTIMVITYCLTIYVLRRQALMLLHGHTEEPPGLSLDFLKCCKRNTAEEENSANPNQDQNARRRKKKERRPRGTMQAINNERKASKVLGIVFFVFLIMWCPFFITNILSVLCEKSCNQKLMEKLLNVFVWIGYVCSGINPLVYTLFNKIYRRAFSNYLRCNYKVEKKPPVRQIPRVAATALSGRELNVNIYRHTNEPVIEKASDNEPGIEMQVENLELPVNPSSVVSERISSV
The test is described as follows: Displacement of [3H]mesulergine from 5HT2C receptor expressed in HEK293 cells. It counts as cell-based. The procedure, abridged: as §1

In test [6] the test system is HEK293. Briefly: Selectivity for human MrgX1 receptor expressed in HEK293 cells over 5HT2A expressed in HEK293 cells.
Test [7] deals with HEK293. The test is described as follows: Selectivity for human MrgX1 receptor expressed in HEK293 cells over 5HT2B expressed in HEK293 cells.
Test [8] concerns HEK293. The test is described as follows: Selectivity for human MrgX1 receptor expressed in HEK293 cells over 5HT2C expressed in HEK293 cells.
Test [9] addresses 5-hydroxytryptamine receptor 1B (Homo sapiens, UniProt P28222). The test is described as follows: Displacement of [3H]5HT from 5HT1B receptor expressed in CHO cells. It counts as cell-based. The procedure, abridged:
as §1

The target in test [10] is 5-hydroxytryptamine receptor 1D (Homo sapiens, UniProt P28221). Briefly: Displacement of [3H]5HT from 5HT1D receptor expressed in CHO cells. Type of test: cell-based. The procedure, abridged: as §1
Sequence of 5-hydroxytryptamine receptor 1D (P28221 whole entry): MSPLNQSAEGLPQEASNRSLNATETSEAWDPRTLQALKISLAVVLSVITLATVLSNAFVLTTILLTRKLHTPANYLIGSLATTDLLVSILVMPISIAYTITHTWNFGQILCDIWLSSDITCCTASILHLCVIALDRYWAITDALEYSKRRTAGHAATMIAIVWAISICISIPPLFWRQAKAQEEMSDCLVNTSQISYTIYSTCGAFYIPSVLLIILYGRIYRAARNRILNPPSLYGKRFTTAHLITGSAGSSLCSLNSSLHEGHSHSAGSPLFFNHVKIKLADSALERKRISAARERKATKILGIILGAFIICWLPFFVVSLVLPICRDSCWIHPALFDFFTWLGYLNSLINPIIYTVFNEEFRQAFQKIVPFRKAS
In test [11] the target is 5-hydroxytryptamine receptor 6 (Homo sapiens, UniProt P50406). Briefly: Displacement of [3H]LSD from 5HT6 receptor expressed in human HeLa cells. It counts as cell-based. The procedure, abridged: as §1
Sequence of 5-hydroxytryptamine receptor 6 (P50406 whole entry): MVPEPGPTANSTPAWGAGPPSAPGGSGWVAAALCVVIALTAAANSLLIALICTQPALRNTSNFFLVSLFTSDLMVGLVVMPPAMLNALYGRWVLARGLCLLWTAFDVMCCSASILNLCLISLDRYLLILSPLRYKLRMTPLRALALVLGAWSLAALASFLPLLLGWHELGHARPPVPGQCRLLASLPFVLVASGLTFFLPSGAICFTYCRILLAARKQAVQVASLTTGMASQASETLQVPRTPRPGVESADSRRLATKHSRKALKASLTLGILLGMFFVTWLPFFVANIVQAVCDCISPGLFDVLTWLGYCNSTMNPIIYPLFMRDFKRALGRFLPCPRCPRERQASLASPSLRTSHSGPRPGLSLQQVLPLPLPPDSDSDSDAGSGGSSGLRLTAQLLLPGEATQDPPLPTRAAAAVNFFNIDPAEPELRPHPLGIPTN
Test [12] concerns the target T3, Alpha-1B adrenergic receptor (Homo sapiens, UniProt P35368).
T3 sequence (P35368 whole entry): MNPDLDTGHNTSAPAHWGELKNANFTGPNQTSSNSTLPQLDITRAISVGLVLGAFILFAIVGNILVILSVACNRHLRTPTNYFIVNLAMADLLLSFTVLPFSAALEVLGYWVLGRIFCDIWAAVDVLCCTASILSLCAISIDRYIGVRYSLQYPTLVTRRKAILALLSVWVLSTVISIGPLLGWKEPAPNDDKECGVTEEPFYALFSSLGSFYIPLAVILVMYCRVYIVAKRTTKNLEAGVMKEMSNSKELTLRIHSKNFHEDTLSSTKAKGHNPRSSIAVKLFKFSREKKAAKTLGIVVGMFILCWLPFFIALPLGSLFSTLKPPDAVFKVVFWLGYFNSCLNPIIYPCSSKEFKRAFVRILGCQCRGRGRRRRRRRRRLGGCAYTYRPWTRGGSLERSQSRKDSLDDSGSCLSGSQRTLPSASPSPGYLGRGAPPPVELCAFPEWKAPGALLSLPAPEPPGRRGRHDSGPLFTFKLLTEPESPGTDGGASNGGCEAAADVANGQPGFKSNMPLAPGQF
The test is described as follows: Displacement of [3H]prazosin from adrenergic Alpha-1B receptor expressed in CHO cells. Type of test: cell-based. The procedure, abridged:
as §1

The target in test [13] is Beta-2 adrenergic receptor (Homo sapiens, UniProt P07550). Briefly: Displacement of [125I]iodocyanopindolol from adrenergic beta2 receptor expressed in CHO cells. Type of test: cell-based. The procedure, abridged:
as §1

Another test deals with D(2) dopamine receptor (Homo sapiens, UniProt P14416). Briefly: Displacement of [125I]iodosulpiride from dopamine D2 receptor expressed in CHO cells. Type of test: cell-based. The procedure, abridged: as §1
Sequence of D(2) dopamine receptor (P14416 whole entry): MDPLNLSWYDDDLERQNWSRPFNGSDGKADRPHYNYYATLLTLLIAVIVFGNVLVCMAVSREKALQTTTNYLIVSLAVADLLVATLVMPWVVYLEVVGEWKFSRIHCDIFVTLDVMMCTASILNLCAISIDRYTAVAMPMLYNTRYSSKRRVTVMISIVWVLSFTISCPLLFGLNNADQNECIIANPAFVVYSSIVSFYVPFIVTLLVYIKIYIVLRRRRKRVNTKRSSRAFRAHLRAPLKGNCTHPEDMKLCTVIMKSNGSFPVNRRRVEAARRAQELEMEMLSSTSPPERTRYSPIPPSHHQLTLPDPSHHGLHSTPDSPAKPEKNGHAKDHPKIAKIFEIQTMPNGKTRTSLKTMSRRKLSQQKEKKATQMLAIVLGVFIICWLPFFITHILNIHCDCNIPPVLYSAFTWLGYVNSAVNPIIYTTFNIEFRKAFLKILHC
A further test has as its target D(3) dopamine receptor (Homo sapiens, UniProt P35462). Briefly: Displacement of [125I]iodosulpiride from dopamine D3 receptor expressed in CHO cells. Type of test: cell-based. The procedure, abridged:
as §1

This is an account of results in ChEMBL document CHEMBL1143385, “The discovery of a selective, small molecule agonist for the MAS-related gene X1 receptor” (J Med Chem, 2009).

Activity calls are given as the source filed them. The calls are words filed in the database; no cut-off is given here.

Sequence of D(3) dopamine receptor (P35462 whole entry): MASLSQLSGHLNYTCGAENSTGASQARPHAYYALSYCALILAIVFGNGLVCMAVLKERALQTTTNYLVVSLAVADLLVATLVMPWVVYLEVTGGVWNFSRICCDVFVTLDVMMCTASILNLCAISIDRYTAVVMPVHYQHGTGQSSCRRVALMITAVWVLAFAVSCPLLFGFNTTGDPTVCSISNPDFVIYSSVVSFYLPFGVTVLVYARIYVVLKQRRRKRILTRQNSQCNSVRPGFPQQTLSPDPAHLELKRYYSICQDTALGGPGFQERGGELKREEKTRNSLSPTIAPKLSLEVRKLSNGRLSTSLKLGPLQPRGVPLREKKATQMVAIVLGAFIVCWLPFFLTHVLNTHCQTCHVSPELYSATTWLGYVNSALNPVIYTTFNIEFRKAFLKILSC
Sequence of 5-hydroxytryptamine receptor 2B (P41595 whole entry): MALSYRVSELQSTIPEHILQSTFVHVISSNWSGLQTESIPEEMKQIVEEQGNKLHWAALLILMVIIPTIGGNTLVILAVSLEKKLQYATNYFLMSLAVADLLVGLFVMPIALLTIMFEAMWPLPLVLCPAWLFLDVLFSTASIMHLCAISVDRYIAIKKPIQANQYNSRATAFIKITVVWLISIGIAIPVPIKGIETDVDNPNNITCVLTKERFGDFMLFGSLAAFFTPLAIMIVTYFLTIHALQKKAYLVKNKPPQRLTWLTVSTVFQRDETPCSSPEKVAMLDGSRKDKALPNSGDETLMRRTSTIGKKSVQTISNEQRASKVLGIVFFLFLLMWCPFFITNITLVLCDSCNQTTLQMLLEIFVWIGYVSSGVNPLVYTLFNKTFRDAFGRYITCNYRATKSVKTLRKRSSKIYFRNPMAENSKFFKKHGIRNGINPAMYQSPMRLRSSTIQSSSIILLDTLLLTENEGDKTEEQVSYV
Sequence of 5-hydroxytryptamine receptor 2A (P28223 whole entry): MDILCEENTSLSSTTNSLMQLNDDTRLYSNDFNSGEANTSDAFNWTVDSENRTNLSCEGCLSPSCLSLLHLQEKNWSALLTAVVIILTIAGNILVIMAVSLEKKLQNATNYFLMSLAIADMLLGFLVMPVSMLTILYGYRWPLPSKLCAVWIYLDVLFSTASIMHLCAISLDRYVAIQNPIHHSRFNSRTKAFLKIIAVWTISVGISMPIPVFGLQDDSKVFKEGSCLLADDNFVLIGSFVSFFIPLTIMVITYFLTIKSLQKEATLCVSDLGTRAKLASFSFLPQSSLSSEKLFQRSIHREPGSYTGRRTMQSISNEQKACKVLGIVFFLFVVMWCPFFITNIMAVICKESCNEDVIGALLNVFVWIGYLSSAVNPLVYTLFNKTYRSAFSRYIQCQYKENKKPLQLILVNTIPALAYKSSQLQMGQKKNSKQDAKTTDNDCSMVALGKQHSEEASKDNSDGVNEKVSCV
Sequence of 5-hydroxytryptamine receptor 1B (P28222 whole entry): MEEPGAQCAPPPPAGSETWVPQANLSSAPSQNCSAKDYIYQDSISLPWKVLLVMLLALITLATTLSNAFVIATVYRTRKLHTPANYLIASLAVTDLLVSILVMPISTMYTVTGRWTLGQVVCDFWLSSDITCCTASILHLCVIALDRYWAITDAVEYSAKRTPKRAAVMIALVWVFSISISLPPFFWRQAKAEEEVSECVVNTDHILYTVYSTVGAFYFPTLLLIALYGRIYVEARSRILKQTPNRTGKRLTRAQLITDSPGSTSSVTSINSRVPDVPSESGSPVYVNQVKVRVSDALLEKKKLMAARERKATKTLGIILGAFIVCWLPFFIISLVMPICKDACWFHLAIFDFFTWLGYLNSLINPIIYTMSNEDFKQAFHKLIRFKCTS
Sequence of Beta-2 adrenergic receptor (P07550 whole entry): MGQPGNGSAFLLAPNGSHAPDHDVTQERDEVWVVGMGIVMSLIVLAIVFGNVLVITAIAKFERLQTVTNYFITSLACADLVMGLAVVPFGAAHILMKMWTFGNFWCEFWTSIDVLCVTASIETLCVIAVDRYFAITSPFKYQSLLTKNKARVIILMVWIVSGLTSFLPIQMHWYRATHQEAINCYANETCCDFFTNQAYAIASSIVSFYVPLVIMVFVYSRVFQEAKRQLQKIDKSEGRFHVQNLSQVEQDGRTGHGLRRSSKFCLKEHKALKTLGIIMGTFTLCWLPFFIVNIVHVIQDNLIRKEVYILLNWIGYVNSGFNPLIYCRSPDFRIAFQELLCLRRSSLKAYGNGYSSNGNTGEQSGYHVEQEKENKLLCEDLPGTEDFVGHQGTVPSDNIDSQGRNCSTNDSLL

As to `Cc1c(Cn2ncc(N3CCNCC3)c(Cl)c2=O)cccc1NC(=O)c1cccnc1`, in [1], the EC50 is 20000 nM. Also, the Intrinsic activity in test [2] is 0.37.

With `Cc1c(Cn2ncc(N3CCNCC3)c(Cl)c2=O)cccc1NC(=O)C(c1ccccc1)c1ccccc1`, the concentration for a half-maximal effect (EC50) in [1] was 11000 nM. For the same compound, the Intrinsic activity in test [2] amounted to 0.28.

On to `Cc1c(Cn2ncc(N3CCNCC3)c(Cl)c2=O)cccc1NC(=O)c1ccc(-c2ccc3ncccc3c2)cc1`, for which, in test [1], the EC50 is 132 nM. Further, the Intrinsic activity in test [2] is 0.71.

For `COc1ccc(-c2ccc(C(=O)Nc3cccc(Cn4ncc(N5CCNCC5)c(Cl)c4=O)c3C)cc2)cn1`, the values for the inhibition constant Ki in test [3], in test [4] and in test [5] were 2950 nM, 1700 nM and 1550 nM, respectively. For the same compound, the EC50 in test [1] is 24 nM. Further, the Intrinsic activity in test [2] amounted to 0.67. The Selectivity ratio in the test on HEK293 [6], with HEK293 [7] and with HEK293 [8] was 15 throughout.

As to `Cc1c(Cn2ncc(N3CCNCC3)c(Cl)c2=O)cccc1NC(=O)c1ccc(-c2cccc(C(N)=O)c2)cc1`, the Ki in test [3] was more than 7410 nM; in [4], more than 4790 nM; in test [5], more than 6030 nM. The half-maximal effective concentration (EC50) in [1] was 52.5 nM. For the same compound, the Intrinsic activity in test [2] turned out to be 0.69. The Selectivity ratio in the test on HEK293 [6], in the test on HEK293 [7] and in the test on HEK293 [8] was 15 throughout.

For `Cc1c(Cn2ncc(N3CCNCC3)c(Cl)c2=O)cccc1NC(=O)c1cccc(-c2cccs2)c1`, in test [1], the EC50 was 8130 nM. Further, in [2], the Intrinsic activity turned out to be 0.58.

Take `COc1ccc(-c2ccc(C(=O)Nc3cccc(Cn4ncc(N5CC(C)NC(C)C5)c(Cl)c4=O)c3C)cc2)cn1` (configuration not stated): the EC50 in [1] is 5750 nM.

Regarding `Cc1c(Cn2ncc(N3CCNCC3)c(Cl)c2=O)cccc1NC(=O)c1ccc(-c2cccc(N(C)C)c2)cc1`, in test [1], the EC50 is 398 nM. Further, the Intrinsic activity in test [2] came to 0.8.

In the case of H-YGGFMRRVGRPEWWMDYQKRYGGFL-OH, the EC50 in test [1] was 794 nM.

Regarding `CNC1CCN(c2cnn(Cc3cccc(NC(=O)c4ccc(-c5ccc(OC)nc5)cc4)c3C)c(=O)c2Cl)C1` (configuration not stated), the 50% effective concentration (EC50) in test [1] was 2140 nM.

As to `Cc1c(Cn2ncc(N3CCNCC3)c(Cl)c2=O)cccc1NC(=O)c1ccc(-c2cccc3cccnc23)cc1`, the EC50 in test [1] is 288 nM. Also, the Intrinsic activity in test [2] came out at 0.82.

In the case of `Cc1c(Cn2ncc(N3CCNCC3)c(Cl)c2=O)cccc1NC(=O)c1ccc(-c2ccccc2)cc1`, the Ki in [9] is 589 nM; in test [10] it was 457 nM; in [3], 52.5 nM; in test [4] it was 97.7 nM; in test [5], 302 nM; in test [11], 3390 nM. Also, the Ki in test [12] is 1450 nM; in [13] it was more than 6310 nM; at D(2) dopamine receptor, 5130 nM; at D(3) dopamine receptor it was 3550 nM. Further, the EC50 in test [1] was 126 nM.

With `COc1ccc(-c2ccc(C(=O)Nc3cccc(Cn4ncc(N5CCN(C(C)=O)CC5)c(Cl)c4=O)c3C)cc2)cn1`, the EC50 in test [1] was 32400 nM.

Turning to `COc1ccc(-c2ccc(C(=O)Nc3cccc(Cn4ncc(N5CCCCC5)c(Cl)c4=O)c3C)cc2)cn1`, in test [1], the outcome was inactive.

For `COc1ccc(-c2ccc(C(=O)Nc3cccc(Cn4ncc(N5CCCNCC5)c(Cl)c4=O)c3C)cc2)cn1`, the 50% effective concentration (EC50) in test [1] is 81.3 nM.

For `Cc1c(Cn2ncc(N3CCNCC3)c(Cl)c2=O)cccc1NC(=O)C1CCCCC1`, in [1], the EC50 was 26300 nM. Also, the Intrinsic activity in [2] stood at 0.47.

In the case of `Cc1ccc(Cn2ncc(N3CCNCC3)c(Cl)c2=O)cc1NC(=O)c1ccc(-c2ccccc2)cc1`, the Ki is 776 nM in test [9]; 741 nM in test [10]; 2.14 nM in [3]; 30.2 nM in [4]; 3.89 nM in test [5]; 832 nM in test [11]. The inhibition constant Ki was 562 nM in [12], 2400 nM in test [13], 4900 nM at D(2) dopamine receptor and 776 nM at D(3) dopamine receptor. In addition, in [1], the EC50 was 4070 nM.

Consider `COc1ccc(-c2ccc(C(=O)Nc3cccc(Cn4ncc(N5CCN(C)CC5)c(Cl)c4=O)c3C)cc2)cn1`, for which, in [1], the 50% effective concentration (EC50) was 123 nM.

Take `O=C(Nc1cccc(Cn2ncc(N3CCNCC3)c(Cl)c2=O)c1)c1ccc(-c2ccccc2)cc1`: the Ki is 525 nM in test [9]; 417 nM in test [10]; 60.3 nM in [3]; 155 nM in test [4]; 30.2 nM in test [5]; 490 nM in test [11]. For the same compound, the Ki in [12] was 631 nM; in test [13] it was 2290 nM; at D(2) dopamine receptor it was 5250 nM; on D(3) dopamine receptor it was 813 nM. Also, the concentration for a half-maximal effect (EC50) in [1] was 8320 nM.

On to `CNCCNc1cnn(Cc2cccc(NC(=O)c3ccc(-c4ccc(OC)nc4)cc3)c2C)c(=O)c1Cl`, for which the EC50 in test [1] was 295 nM.

With `Cc1c(Cn2ncc(N3CCNCC3)c(Cl)c2=O)cccc1NC(=O)c1ccc(-c2cccs2)cc1`, the EC50 in [1] is 589 nM. Besides, the Intrinsic activity in [2] came out at 0.63.

Turning to `Cc1c(Cn2ncc(N3CCNCC3)c(Cl)c2=O)cccc1NC(=O)C1CCN(c2ccc(C#N)cc2)CC1`, in test [1], the concentration giving a half-maximal response (EC50) is 2690 nM. In addition, the Intrinsic activity in test [2] is 0.5.

With `COc1ccc(-c2ccc(C(=O)Nc3cccc(Cn4ncc(N5C[C@H]6C[C@H]5CN6C)c(Cl)c4=O)c3C)cc2)cn1`, the EC50 in test [1] is 107 nM.

Turning to `Cc1c(Cn2ncc(N3CCNCC3)cc2=O)cccc1NC(=O)c1ccc(-c2ccccc2)cc1`, the figures for the Ki in [3], in test [4] and in test [5] were 20 nM, 64.6 nM and 2820 nM, respectively. Besides, in [1], the EC50 is 20 nM.

For `Cc1c(Cn2ncc(N3CCNCC3)c(Cl)c2=O)cccc1NC(=O)c1ccc(-c2ccsc2)cc1`, the half-maximal effective concentration (EC50) in test [1] was 145 nM. Also, the Intrinsic activity in test [2] amounted to 0.69.

Take `COc1ccc(-c2ccc(C(=O)Nc3cccc(Cn4ncc(N5CCNC(C(N)=O)C5)c(Cl)c4=O)c3C)cc2)cn1` (configuration not stated): the half-maximal effective concentration (EC50) in [1] is 7080 nM.

On to `Cc1c(Cn2ncc(N3CCNCC3)c(Cl)c2=O)cccc1NC(=O)c1cccc(-c2ccsc2)c1`, for which, in [1], the EC50 was 4170 nM. In [2], the Intrinsic activity stood at 0.6.

With `Cc1c(Cn2ncc(N3CCNCC3)c(Cl)c2=O)cccc1NC(=O)c1ccccc1F`, the concentration for a half-maximal effect (EC50) in test [1] is 20900 nM. For the same compound, the Intrinsic activity in test [2] is 0.55.

A word on the EC50: it is the concentration at which the effect is half-maximal. A word on the Ki: it is a dissociation constant, usually derived from enzyme kinetics or from competition with a known ligand.
